# According to ChEMBL document CHEMBL1122650, “Synthesis and central nervous system properties of 2-[(alkoxycarbonyl)amino]-4(5)-phenyl-2-imidazolines” (J Med Chem, 1984):
# Activity calls are given as the source filed them. The calls are words filed in the database; no cut-off is given here.
# System: not listed separately
# Test: HPLC capacity factor (k')
# Assay type: ADME
# Conditions: not given
row,SMILES,Log k'
1,COC(=O)NC1=NC(c2cc(OC)cc(OC)c2)CN1 (configuration not stated),0.1
2,CCOc1ccccc1C1CN=C(NC(=O)OC)N1 (configuration not stated),0.55
3,CCCOC(=O)NC1=NC(c2ccccc2F)CN1C (configuration not stated),0.87
4,COC(=O)NC1=NC(c2ccccc2Br)CN1 (configuration not stated),0.47
5,COC(=O)NC1=NC(c2ccc(C(F)(F)F)cc2)CN1 (configuration not stated),0.56
6,CC(C)COC(=O)NC1=NC(c2ccccc2)CN1C (configuration not stated),1.15
7,COC(=O)NC1=NC(c2ccccc2)CN1Cc1ccccc1 (configuration not stated),1.25
8,COC(=O)NC1=NC(c2cccc(C)c2)CN1C (configuration not stated),0.49
9,COC(=O)NC1=NC(c2cccc(Cl)c2)CN1C (configuration not stated),0.53
10,CC(C)OC(=O)NC1=NC(c2cccc(Cl)c2)CN1 (configuration not stated),0.95

# System: Mus musculus
# Test: Evaluated in vivo for reserpine hypothermia after oral administration in mouse. Minimum active dose was reported; Inactive
# Assay type: functional, organism-based
# Conditions: not given
# In short: (§1)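 Male HLa (ICR) BR mice, 18-24 g, in groups of eight; reserpine 5 mg/kg ip given 2 h before oral test compound as aqueous solution. Rectal temperature taken hourly; 1-4-h hypothermia assessed by analysis of variance.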
row,SMILES,ED50
1,COC(=O)NC1=NC(c2ccc(C(F)(F)F)cc2)CN1 (configuration not stated),inactive

# Species on record: Mus musculus
# Test: Evaluated for antagonism of reserpine induced hypothermia;I= Inactive
# Assay type: functional, organism-based
# Conditions: not given
# In short: as §1
row,SMILES,HYPO
1,COC(=O)NC1=NC(c2cc(OC)cc(OC)c2)CN1 (configuration not stated),inactive
2,CCOc1ccccc1C1CN=C(NC(=O)OC)N1 (configuration not stated),inactive
3,COC(=O)NC1=NC(c2ccccc2)CN1Cc1ccccc1 (configuration not stated),inactive

# Species on record: Mus musculus
# Test: Mouse behavior activity was determined; Dwk=Depressant Weak
# Assay type: functional, organism-based
# Conditions: not given
# In short: (§2)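 Male Simonsen (ICR) fBR mice, 18-24 g, groups of three, given 3, 10, 30, 100, 300 or 1000 mg/kg ip as aqueous solution and observed for behavioral profile; deaths followed up to 7 days.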
row,SMILES,Mouse behavior activity
1,COC(=O)NC1=NC(c2cc(OC)cc(OC)c2)CN1 (configuration not stated),Depressant - weak
2,COC(=O)NC1=NC(c2ccc(C(F)(F)F)cc2)CN1 (configuration not stated),Depressant - weak
3,COC(=O)NC1=NC(c2ccccc2)CN1Cc1ccccc1 (configuration not stated),Depressant Weak

# Species on record: Mus musculus
# Test: Mouse behavior activity was determined;D= Depressant
# Assay type: functional, organism-based
# Conditions: not given
# In short: as §2
row,SMILES,Mouse behavior activity
1,CCOc1ccccc1C1CN=C(NC(=O)OC)N1 (configuration not stated),Depressant
2,CC(C)COC(=O)NC1=NC(c2ccccc2)CN1C (configuration not stated),Depressant
3,COC(=O)NC1=NC(c2cccc(C)c2)CN1C (configuration not stated),Depressant
4,COC(=O)NC1=NC(c2cccc(Cl)c2)CN1C (configuration not stated),Depressant

# Species on record: Mus musculus
# Test: Compound was evaluated for maximal electroshock antagonism (MES) against mice
# Assay type: functional
# Conditions: not given
# In short: (§3)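 Male HLa (ICR) BR mice, groups of eight to ten, dosed ip (aqueous solution) 15 min before transcorneal electroshock (50 mA, 0.2 s). End point: abolition of tonic hind-limb extension; quantal ED50 by Litchfield-Wilcoxon.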
row,SMILES,ED50 [mg/kg]
1,CCCOC(=O)NC1=NC(c2ccccc2F)CN1C (configuration not stated),23
2,COC(=O)NC1=NC(c2ccccc2Br)CN1 (configuration not stated),62
3,CC(C)COC(=O)NC1=NC(c2ccccc2)CN1C (configuration not stated),70
4,COC(=O)NC1=NC(c2ccccc2)CN1Cc1ccccc1 (configuration not stated),100
5,COC(=O)NC1=NC(c2cccc(C)c2)CN1C (configuration not stated),89
6,COC(=O)NC1=NC(c2cccc(Cl)c2)CN1C (configuration not stated),100
7,CC(C)OC(=O)NC1=NC(c2cccc(Cl)c2)CN1 (configuration not stated),79

# Species on record: Mus musculus
# Test: Compound was evaluated for maximal electroshock antagonism (MES) against mice; Inactive
# Assay type: functional, organism-based
# Conditions: not given
# In short: as §3
row,SMILES,ED50
1,COC(=O)NC1=NC(c2cc(OC)cc(OC)c2)CN1 (configuration not stated),inactive
2,CCOc1ccccc1C1CN=C(NC(=O)OC)N1 (configuration not stated),inactive
3,COC(=O)NC1=NC(c2ccc(C(F)(F)F)cc2)CN1 (configuration not stated),inactive

# Species on record: Mus musculus
# Test: Righting ability was determined in mice after rapid rolling (aroused)
# Assay type: functional
# Conditions: not given
# In short: (§4)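 Male Simonsen (ICR) fBR mice, 18-24 g, groups of ten, dosed with aqueous compound. Righting ability checked before (unaroused) and after (aroused) rapid rolling in the hand; ED50 by Litchfield-Wilcoxon method.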
row,SMILES,Loss of righting reflex [mg/kg]
1,CCOc1ccccc1C1CN=C(NC(=O)OC)N1 (configuration not stated),125

# Species on record: Mus musculus
# Test: Righting ability was determined in mice […] rapid rolling (aroused)
# Assay type: functional
# Conditions: not given
# In short: as §4
row,SMILES,Loss of righting reflex [mg/kg]
1,CC(C)COC(=O)NC1=NC(c2ccccc2)CN1C (configuration not stated),76
2,COC(=O)NC1=NC(c2cccc(C)c2)CN1C (configuration not stated),149

# Species on record: Mus musculus
# Test: Righting ability was determined in mice before rapid rolling (unaroused)
# Assay type: functional
# Conditions: not given
# In short: as §4
row,SMILES,Loss of righting reflex [mg/kg]
1,CCOc1ccccc1C1CN=C(NC(=O)OC)N1 (configuration not stated),155
2,CC(C)COC(=O)NC1=NC(c2ccccc2)CN1C (configuration not stated),41
3,COC(=O)NC1=NC(c2cccc(C)c2)CN1C (configuration not stated),90
4,COC(=O)NC1=NC(c2cccc(Cl)c2)CN1C (configuration not stated),200

# Species on record: Mus musculus
# Test: Evaluated for antagonism of reserpine induced hypothermia
# Assay type: functional
# Conditions: not given
# In short: as §1
row,SMILES,HYPO [mg/kg]
1,COC(=O)NC1=NC(c2ccc(C(F)(F)F)cc2)CN1 (configuration not stated),>20
2,CC(C)COC(=O)NC1=NC(c2ccccc2)CN1C (configuration not stated),>20

# System: not listed separately
# Test: Lethal dose in mouse, in groups of ten
# Assay type: toxicity, organism-based
# Conditions: in vivo
row,SMILES,LD50 [mg/kg]
1,COC(=O)NC1=NC(c2cc(OC)cc(OC)c2)CN1 (configuration not stated),300
2,CCOc1ccccc1C1CN=C(NC(=O)OC)N1 (configuration not stated),700
3,COC(=O)NC1=NC(c2ccc(C(F)(F)F)cc2)CN1 (configuration not stated),700
4,CC(C)COC(=O)NC1=NC(c2ccccc2)CN1C (configuration not stated),247
5,COC(=O)NC1=NC(c2ccccc2)CN1Cc1ccccc1 (configuration not stated),200
6,COC(=O)NC1=NC(c2cccc(C)c2)CN1C (configuration not stated),475
7,COC(=O)NC1=NC(c2cccc(Cl)c2)CN1C (configuration not stated),300
